Assay outcomes deposited in PubChem BioAssay by Broad Institute.
This is a sample that favours compounds with a hit; in the whole collection about 2% have one here.
SR-BI DiI-HDL act: activators of SR-BI mediated HDL lipid uptake. activation, % at 12.5 µM. 0.096% of 320,000 active. CHO ldlA[mSR-BI] cells, DiI-HDL uptake fluorescence, 3 h; 100 = double the neutral-control signal;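 active = mean replicate activation of at least 60% and every replicate at or above 60%; inconclusive = mean or all-replicate condition met, but not both; inactive = mean below 60% and not all replicates reaching 60%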
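System: CHO ldlA[mSR-BI] cells / Medium: HEPES-buffered (25 mM, pH 7.4) F12 plus 0.5% BSA / Probe or stimulus: labelled HDL, 10 µg/mL / Doses: single compound concentration, delivered by pin transfer / Schedule: 3 h, 37 °C / Measured by: DiI fluorescence, bottom read / Measure: cell-associated DiI fluorescence as measure of HDL uptake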
CDK5 inh: blocks human CDK5/p35 kinase activity; Recombinant CDK5/p35, ADP-Glo luminescence, 60 min; inhibition, % at 10 µM; 0.01% of 330,000 active; AID 488839;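 active = highest replicate inhibition of at least 50% and at least 75% of replicates reaching 50%; inconclusive = only one of the two criteria met; inactive = both criteria failed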
Target sequence (Q00535 whole entry, looked up): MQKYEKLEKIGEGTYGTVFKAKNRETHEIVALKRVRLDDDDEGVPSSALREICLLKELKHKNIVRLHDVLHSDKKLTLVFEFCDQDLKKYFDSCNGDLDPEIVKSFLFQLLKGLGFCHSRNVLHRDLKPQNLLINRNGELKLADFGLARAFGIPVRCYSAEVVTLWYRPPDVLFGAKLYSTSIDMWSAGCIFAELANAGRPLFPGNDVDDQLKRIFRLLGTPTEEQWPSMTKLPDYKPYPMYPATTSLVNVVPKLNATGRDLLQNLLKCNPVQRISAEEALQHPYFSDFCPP
Target sequence (Q15078 whole entry, looked up): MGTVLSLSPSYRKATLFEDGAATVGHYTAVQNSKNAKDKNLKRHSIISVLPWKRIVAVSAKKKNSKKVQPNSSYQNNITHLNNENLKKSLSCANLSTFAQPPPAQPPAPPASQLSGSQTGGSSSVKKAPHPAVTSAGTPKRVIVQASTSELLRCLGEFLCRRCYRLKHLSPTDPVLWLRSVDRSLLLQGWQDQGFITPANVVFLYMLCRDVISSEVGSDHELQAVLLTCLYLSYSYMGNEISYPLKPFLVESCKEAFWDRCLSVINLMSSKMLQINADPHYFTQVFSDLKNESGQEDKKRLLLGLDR
SR-BI HDL uptake: inhibitors of mouse SR-BI mediated HDL lipid uptake; ldlA[mSR-BI] CHO cells, DiI-HDL uptake fluorescence, 3 h; Q61009; inhibition, % at 12.5 µM; 0.96% of 320,000 active;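 active = mean replicate inhibition of at least 70% and a set share of replicates each scoring 70 or more; inconclusive = meets just one of the two criteria; inactive = fails both criteria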
dFosB act: activators of mouse delta FosB homodimer | 0.99% of 340,000 active | activation, % at 25 µM | purified delta FosB, TAMRA-CDK5 oligo fluorescence polarization; percent of positive-control signal above neutral wells | P13346;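 active = mean activation above about 17%, with every replicate also reaching it, limit read from the data, passing the limit was not always enough; inconclusive = only one of the two conditions met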
DiI quencher: DiI fluorescence quenching in cell-free counter-screen | shares compounds with SR-BI HDL uptake | cell-free DiI-HDL fluorescence quenching, 30 min | AC50, µM (series often up to 35 µM) | 20% of 470 active | AID 540326;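 active = quenching, a falling signal, with AC50 below a set limit tied to the top valid dose, actives reach about 32 µM in these data; inconclusive = no clear call, values can overlap the other calls; inactive = rising signal, and the rest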
A number is an active result; i = inactive; ? = inconclusive; nt = not tested or not shown.

SMILES | SR-BI DiI-HDL act | CDK5 inh | SR-BI HDL uptake | dFosB act | DiI quencher
Cc1cccc(NC(=O)N2C3CCCC2CC(NC(=O)C(C)(C)C)C3)c1 (stereo not drawn) | i | i | 76 | i | i
O=C(NC(=S)Nc1ccc(N2CCCC2)cc1)c1ccc(F)cc1 | i | i | i | i | nt
CN(N=O)c1ccc(CC2CCc3ccccc32)cc1 (stereo not drawn) | i | i | i | i | nt
COc1ccc(C(=O)Nc2cccc(-c3ccc(N4CCOCC4)nn3)c2)cc1 | i | i | i | i | nt
COc1ccc(-c2nc(-c3ccc4c(c3)OCO4)[nH]c2-c2ccc(OC)cc2)cc1 | i | i | 105 | i | 2.7µM
Cc1ccc(C(=O)/C=C/NNC(=O)c2ccccc2O)cc1 | i | i | i | i | nt
Cc1ccc(S(=O)(=O)Oc2ccccc2)cc1 | i | i | i | i | nt
Cc1ccc(NC(=O)CN2CCN(C(=O)C3CCCO3)CC2)c(C)c1 (stereo not drawn) | i | i | i | i | nt
O=C(/C=C/c1ccc(Cl)cc1)c1cccnc1 | i | i | i | i | nt
Cc1cc(C(C)(C)C)cc(C)c1CCNC(=O)c1ccc[n+]([O-])c1 | i | i | i | i | nt
CCCNc1c(NS(=O)(=O)c2ccc(C)c(C)c2)c(=O)oc2ccccc12 | i | i | i | i | nt
Cc1cccc(-c2ccc3c(c2)C2CC3CCN2C(=O)OCc2ccccc2)c1 (stereo not drawn) | i | i | 85 | i | i
Cc1cc(N2CCN(C(=O)c3ccco3)CC2)n2ncc(-c3ccccc3)c2n1 | i | i | 78 | i | i
COc1ccccc1C(=O)NC(=O)COC(=O)CNC(=O)c1ccc(Cl)cc1Cl | i | i | i | i | nt
COc1ccc2c(c1)-c1c(sn(-c3ccc(OC)c(OC)c3)c1=S)C(C)(C)N2 | i | i | 108 | i | 3.1µM
CC(C)c1ccc(NC(=O)c2sccc2-n2cccc2)cc1 | i | i | 101 | i | i
CCc1cc2c(=O)c(-c3ccc4c(c3)OCCO4)coc2cc1OS(C)(=O)=O | i | i | 75 | i | i
O=C(Nc1ccn(Cc2c(F)c(F)c(F)c(F)c2F)n1)c1ccc(COc2ccccc2Cl)cc1 | i | i | 73 | i | i
CCOc1ccccc1NC(=O)C(CC(C)C)NC(=O)C1CCC(C)CC1 (stereo not drawn) | i | i | 80 | i | i
Cc1onc(-c2ccccc2)c1C(=O)NC(=S)NNC(=O)c1ccc(O)cc1 | i | i | i | i | nt
COC(=O)[C@@]1(Cc2ccc(F)cc2)[C@H]2c3cc(C(=O)N4CCCC4)n(CCCNc4ncc(C(F)(F)F)cc4Cl)c3C[C@H]2CN1C(=O)c1ccccc1 | i | i | i | i | i
COc1ccc(CN(C)C(C)C(=O)N(C)CC(=O)Nc2ccc(C)cc2)cc1F (stereo not drawn) | i | i | i | i | nt
O=C(OCc1ccccc1)N1CCC2CC1c1cc(-c3ccccc3)ccc12 (stereo not drawn) | i | i | i | i | i
CCCC1CCC(c2ccc(OCC)cc2)=CC1=O (stereo not drawn) | i | i | i | i | nt
Cc1ccc(C2=NOC3(CC(=O)N(c4ccccc4)C3=O)C2)cc1 (stereo not drawn) | i | i | i | i | nt
SMILES | SR-BI DiI-HDL act | CDK5 inh | SR-BI HDL uptake | dFosB act | DiI quencher
CCC(=O)N1CCc2cc(-c3csc(NC(=O)c4ccco4)n3)ccc21 | i | i | 88 | i | i
c1ccc(CCN2CCN=C2Nc2ccccc2)cc1 | i | i | i | i | nt
O=C(Nc1ccccc1F)c1ccc2c(c1)CCN2S(=O)(=O)c1ccccc1 | i | i | i | i | i
Cc1ccc(NC(=O)CSCC(=O)NCc2cccc(C(F)(F)F)c2)cc1 | i | i | i | i | nt
CCC(C)c1ccccc1N1CC(C(=O)N2CCN(S(=O)(=O)c3ccccc3Br)CC2)CC1=O (stereo not drawn) | i | i | 78 | i | i
CCN(Cc1cccs1)C(=O)CN1CCN(S(=O)(=O)c2ccc3c(c2)OCCCO3)CC1 | i | i | i | i | nt
Cc1c(C(=O)NCc2cccs2)oc2ccc(Br)cc12 | i | i | i | i | nt
COc1ccc2cc(-c3ccccc3)ncc2c1 | i | i | i | i | nt
NS(=O)(=O)c1ccc(NC(=O)CSc2nc3c(c(=O)[nH]2)CCCC3)cc1 | nt | i | nt | i | nt
COc1cc(C(=O)NNC(=O)CNC(=O)c2ccc(Br)o2)cc(OC)c1OC | i | i | i | i | nt
Cc1c(C=Nc2ccc(S(=O)(=O)N(C)C)cc2)c(O)[nH]c(=O)c1C#N | i | i | i | i | nt
COc1ccc(-n2sc3c(c2=S)-c2cc(OC)ccc2NC3(C)C)cc1 | i | i | 108 | i | 2.5µM
CN(C(=O)c1ccc2c(c1)CCN2S(C)(=O)=O)c1ccccc1 | i | i | i | i | i
Cc1ccc(C)c(NCC(=O)c2ccc(Cl)cc2)c1 | i | i | i | i | nt
COc1cc(/C=C2\SC(=S)N(c3cccnc3)C2=O)ccc1O | i | i | i | i | nt
COc1ccc(COC(=O)CCc2cc(OC)c(OC)c(OC)c2)cc1F | i | i | i | i | nt
Cc1ccc(NC(=O)c2ccc3c(c2)CCN3S(C)(=O)=O)cc1C | i | i | ? | i | i
COc1ccc(N2C(=O)C3C(C2=O)C3(c2ccccc2)c2ccccc2)cc1 (stereo not drawn) | i | i | i | i | i
COc1cc(/C=C/C(=O)OCC(=O)c2ccc[nH]2)cc(OC)c1OC | i | i | ? | i | i
CS(=O)(=O)N1CCc2cc(-c3csc(NC(=O)Cc4ccccc4)n3)ccc21 | i | i | ? | i | i
N#CCCN(C(=O)COC(=O)CCc1c[nH]c2ccccc12)c1ccc(F)cc1 | i | i | i | i | i
COc1cc(/C=N\NC(=O)c2ccc(C)nc2)ccc1OC(=O)c1cccc(F)c1 | nt | i | nt | i | nt
COc1ccc(NC(=S)N(CCCN2CCC(C)CC2)Cc2cccs2)cc1Cl | i | i | i | i | nt
CCOc1cc(/C=N/NC(=O)CCn2nc(C)cc2C)ccc1O | nt | i | nt | i | nt
CCN(CC)S(=O)(=O)c1cc(NC(=O)CSc2nnc(N)s2)ccc1C | i | i | i | i | nt
CCOc1ccccc1NC(=O)N1C2CCCC1CC(NC(=O)C1CC1)C2 (stereo not drawn) | i | i | i | i | i
CC(C)C(=O)N1CCc2cc(-c3csc(N)n3)ccc21 | i | i | 79 | i | i
CC1(C)c2ccccc2N(CC(N)=O)C12C=Cc1ccccc1O2 (stereo not drawn) | i | i | i | i | nt
Cc1cc(C)cc(NC(=O)c2ccc3c(c2)CCN3S(C)(=O)=O)c1 | i | i | 77 | i | i
N=c1c2ccccc2nc2n1CCCCCCCCCCC2 | i | i | i | i | nt
